Laboratory results: ChEMBL document CHEMBL2375320, “Synthesis and antimicrobial activity of polyhalo isophthalonitrile derivatives” (2013)
Converted amounts (≈) assume the structure as drawn. The source made the active and inactive calls. The calls are words filed in the database; no cut-off is given here.

Legend:
Assay type in all cases: functional
Staphylococcus aureus [1] = assay: Antibacterial activity against Staphylococcus aureus ATCC 6538 assessed as growth inhibition after 24 hrs by microbroth dilution method; details: ATCC 6538, 24 h
How it was run: (§1)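 Tube dilution: each compound or positive control (norfloxacin, fluconazole) prepared in DMSO at 11 concentrations from 0.98 to 1000 µg/mL. Inoculum and sterile water added to tubes each holding 1 mL of compound solution. Tubes incubated 24 h and inspected for turbidity. MIC is the lowest concentration with no visible growth. Run in triplicate.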

Pseudomonas aeruginosa = assay: Antibacterial activity against Pseudomonas aeruginosa ATCC 15442 assessed as growth inhibition at 1000 ug/mL after 24 hrs by disk diffusion method; details: for zone of inhibition at 1000 µg/mL: ATCC 15442, 24 h, read-out: IZ
Staphylococcus aureus [2] = assay: Antibacterial activity against Staphylococcus aureus ATCC 6538 assessed as growth inhibition at 1000 ug/mL after 24 hrs by disk diffusion method; details: for zone of inhibition at 1000 µg/mL: ATCC 6538, 24 h, read-out: IZ
Escherichia coli = assay: Antibacterial activity against Escherichia coli ATCC 8099 assessed as growth inhibition at 1000 ug/mL after 24 hrs by disk diffusion method
Bacillus cereus [3] = assay: Antibacterial activity against Bacillus cereus ATCC 14579 assessed as growth inhibition after 24 hrs by microbroth dilution method; details: ATCC 14579, 24 h; how it was run: as §1
Candida albicans [4] = assay: Antifungal activity against Candida albicans ATCC 10231 assessed as growth inhibition after 24 hrs by microbroth dilution method; how it was run: as §1
Bacillus cereus [5] = assay: Antibacterial activity against Bacillus cereus ATCC 14579 assessed as growth inhibition at 1000 ug/mL after 24 hrs by disk diffusion method; details: for zone of inhibition at 1000 µg/mL: ATCC 14579, 24 h, read-out: IZ
Candida albicans [6] = assay: Antifungal activity against Candida albicans ATCC 10231 assessed as growth inhibition at 1000 ug/mL after 72 hrs by disk diffusion method; details: for zone of inhibition at 1000 µg/mL: ATCC 10231, 72 h, read-out: IZ
How it was run: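 Candida grown and kept on Sabouraud glucose agar plates. Compounds screened at a fixed 1000 µg/mL, with fluconazole as positive control. Plates incubated at 26 °C for 72 h, then zones of inhibition measured in mm.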

SMILES	MIC (Staphylococcus aureus [1]) [µg/mL]	inhibition zone (IZ) (Pseudomonas aeruginosa)	zone of inhibition at 1000 µg/mL (Staphylococcus aureus [2]) [mm]	inhibition zone (IZ) (Escherichia coli)	MIC (Bacillus cereus [3]) [µg/mL]	MIC (Candida albicans [4]; ATCC 10231, 24 h) [µg/mL]	inhibition zone (IZ) (Bacillus cereus [5])	inhibition zone (IZ) (Staphylococcus aureus [2])	inhibition zone (IZ) (Candida albicans [6])	zone of inhibition at 1000 µg/mL (Pseudomonas aeruginosa) [mm]	zone of inhibition at 1000 µg/mL (Escherichia coli; ATCC 8099, 24 h, read-out: IZ) [mm]	zone of inhibition at 1000 µg/mL (Bacillus cereus [5]) [mm]	zone of inhibition at 1000 µg/mL (Candida albicans [6]) [mm]	MIC (Candida albicans [4])
CCCSc1c(Cl)c(N)c(C#N)c(SCCC)c1C#N	250 (≈ 767 µM)	inactive	7.5	inactive	> 1000	> 1000	inactive	–	–	–	–	–	–	–
N#Cc1c(N)c(Cl)c(Cl)c(C#N)c1Cl	–	inactive	–	inactive	–	–	inactive	inactive	inactive	–	–	–	–	–
COc1ccc(Nc2c(Cl)c(Cl)c(C#N)c(Cl)c2C#N)cc1	–	inactive	–	inactive	–	–	inactive	inactive	inactive	–	–	–	–	–
CCn1cc(C(=O)O)c(=O)c2cc(F)c(N3CCNCC3)cc21 [NORFLOXACIN]	0.5 (≈ 1.57 µM)	–	19.9	–	0.5 (≈ 1.57 µM)	–	–	–	–	18	31	15.2	–	–
N#Cc1c(F)c(F)c(Nc2ccc(Cl)cc2)c(C#N)c1F	1.5 (≈ 4.88 µM)	–	19.8	inactive	31.3 (≈ 102 µM)	2.3 (≈ 7.48 µM)	–	–	–	7.8	–	16.7	13.3	–
CCCSc1c(Cl)c(N)c(C#N)c(Cl)c1C#N	500 (≈ 1750 µM)	inactive	7	inactive	> 1000	> 1000	–	–	–	–	–	7	–	–
N#Cc1c(F)c(Cl)c(NCc2ccccc2)c(C#N)c1F	0.5 (≈ 1.65 µM)	inactive	23.1	inactive	0.4 (≈ 1.32 µM)	0.5 (≈ 1.65 µM)	–	–	–	–	–	22.6	13.9	–
N#Cc1c(F)c(F)c(NCc2ccccc2)c(C#N)c1F	1.3 (≈ 4.53 µM)	inactive	19.3	inactive	3.9 (≈ 13.6 µM)	10.4 (≈ 36.2 µM)	–	–	–	–	–	18.1	11.6	–
CN(C)CCCNc1c(Cl)c(N)c(C#N)c(F)c1C#N	–	inactive	14.2	inactive	–	–	–	–	–	–	–	15	–	–
N#Cc1c(F)c(Cl)c(Nc2ccc(Cl)cc2)c(C#N)c1F	26 (≈ 80.2 µM)	–	10.7	inactive	417 (≈ 1290 µM)	–	–	–	inactive	7.6	–	12.2	–	inactive
N#Cc1c(Cl)c(Cl)c(Cl)c(C#N)c1Cl [CHLOROTHALONIL]	0.5 (≈ 1.88 µM)	inactive	20.1	inactive	0.7 (≈ 2.63 µM)	0.5 (≈ 1.88 µM)	–	–	–	–	–	20.2	9.9	–
COc1ccc(Nc2c(Cl)c(F)c(C#N)c(F)c2C#N)cc1	–	inactive	–	inactive	–	–	–	inactive	inactive	–	–	6.8	–	–
CCCSc1c(F)c(N)c(C#N)c(SCCC)c1C#N	–	inactive	7.9	inactive	–	–	–	–	–	–	–	7.4	–	–
CCCSc1c(Cl)c(SCCC)c(C#N)c(F)c1C#N	11.7 (≈ 35.6 µM)	inactive	8.8	inactive	> 1000	> 500	–	–	inactive	–	–	7.5	–	–
N#Cc1c(Cl)c(Cl)c(Nc2ccccc2)c(C#N)c1Cl	–	inactive	–	inactive	–	–	inactive	inactive	–	–	–	–	15.3	–
N#Cc1c(F)c(F)c(F)c(C#N)c1F	–	inactive	–	inactive	–	–	inactive	inactive	inactive	–	–	–	–	–

SMILES	MIC (Staphylococcus aureus [1]) [µg/mL]	inhibition zone (IZ) (Pseudomonas aeruginosa)	zone of inhibition at 1000 µg/mL (Staphylococcus aureus [2]) [mm]	inhibition zone (IZ) (Escherichia coli)	MIC (Bacillus cereus [3]) [µg/mL]	MIC (Candida albicans [4]; ATCC 10231, 24 h) [µg/mL]	inhibition zone (IZ) (Bacillus cereus [5])	inhibition zone (IZ) (Staphylococcus aureus [2])	inhibition zone (IZ) (Candida albicans [6])	zone of inhibition at 1000 µg/mL (Pseudomonas aeruginosa) [mm]	zone of inhibition at 1000 µg/mL (Escherichia coli; ATCC 8099, 24 h, read-out: IZ) [mm]	zone of inhibition at 1000 µg/mL (Bacillus cereus [5]) [mm]	zone of inhibition at 1000 µg/mL (Candida albicans [6]) [mm]	MIC (Candida albicans [4])
N#Cc1c(Sc2ccccc2)c(F)c(Sc2ccccc2)c(C#N)c1Sc1ccccc1	–	inactive	–	inactive	–	–	–	inactive	inactive	–	–	9.8	–	–
N#Cc1c(Cl)c(Cl)c(NCc2ccccc2)c(C#N)c1Cl	–	inactive	–	inactive	–	–	inactive	inactive	inactive	–	–	–	–	–
OC(Cn1cncn1)(Cn1cncn1)c1ccc(F)cc1F [FLUCONAZOLE]	–	–	–	–	–	1 (≈ 3.27 µM)	–	–	–	–	–	–	22.5	–
COc1ccc(Nc2c(F)c(F)c(C#N)c(F)c2C#N)cc1	375 (≈ 1240 µM)	inactive	8.7	inactive	> 1000	–	–	–	inactive	–	–	8.6	–	inactive
N#Cc1c(N)c(Sc2ccccc2)c(Sc2ccccc2)c(C#N)c1Sc1ccccc1	–	inactive	–	inactive	–	–	inactive	inactive	–	–	–	–	–	–
CN(C)CCCNc1c(F)c(N)c(C#N)c(F)c1C#N	–	inactive	7	inactive	–	–	–	–	–	–	–	7.1	–	–
N#Cc1c(F)c(Cl)c(F)c(C#N)c1F	–	inactive	–	inactive	–	–	inactive	inactive	inactive	–	–	–	–	–
N#Cc1c(F)c(Cl)c(Nc2ccccc2)c(C#N)c1F	3.9 (≈ 13.5 µM)	–	13	inactive	125 (≈ 432 µM)	0.5 (≈ 1.73 µM)	–	–	–	7.5	–	14.6	13.6	–
CCCSc1c(Cl)c(N)c(C#N)c(F)c1C#N	1.6 (≈ 5.93 µM)	inactive	8.5	inactive	> 1000	> 500	–	–	–	–	–	7.6	–	–
N#Cc1c(N)c(F)c(F)c(C#N)c1F	125 (≈ 634 µM)	–	11.8	inactive	104 (≈ 529 µM)	62.5 (≈ 317 µM)	–	–	–	7.8	–	8	7.5	–
N#Cc1c(N)c(Cl)c(N2CCCCC2)c(C#N)c1N1CCCCC1	–	inactive	–	inactive	–	–	inactive	inactive	–	–	–	–	–	–
N#Cc1c(F)c(C#N)c(Sc2ccccc2)c(Cl)c1Sc1ccccc1	–	inactive	–	inactive	–	–	inactive	inactive	inactive	–	–	–	–	–
N#Cc1c(N)c(Cl)c(F)c(C#N)c1F	46.9 (≈ 220 µM)	inactive	8.6	inactive	> 1000	15.6 (≈ 73 µM)	–	–	–	–	–	7.4	7.3	–
N#Cc1c(F)c(F)c(Nc2ccccc2)c(C#N)c1F	3.3 (≈ 12.1 µM)	–	23	inactive	6.8 (≈ 24.9 µM)	3.9 (≈ 14.3 µM)	–	–	–	8	–	17.8	17.3	–
N#Cc1c(Cl)c(Cl)c(Sc2ccccc2)c(C#N)c1Cl	250 (≈ 736 µM)	inactive	7.3	inactive	> 1000	> 500	–	–	–	–	–	7	6.8	–
